Calls of active or inactive are those of the source. No cut-off for these calls is given here.
Experiments:
[1] = target: T1, GABA-A receptor; anion channel (Bos taurus) (UniProt P10063+P08220+P20237+P08219+P10064+P22300); assay: In vitro inhibition of specific binding of [3H]flunitrazepam to benzodiazepine receptor in bovine cerebral cortex membrane at a concentration of 10 uM.; format: cell membranes
Method in brief: (§1)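 Bovine cortex membranes (sucrose homogenate, 50 000g pellet, frozen and washed to remove endogenous GABA) in 50 mM Tris-HCl pH 7.4; 0.4 mg protein incubated 90 min at 0 °C with 0.2 nM [3H]flunitrazepam, filtered, counted. Nonspecific binding with 10 μM diazepam. Single test concentration 10 μM, or 1 μM where insoluble; mean ± SEM of five determinations.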

[2] = target: T1, GABA-A receptor; anion channel (Bos taurus); assay: Relative binding to GABA-A receptor in the presence and absence of GABA (GABA shift), Ki(-GABA)/Ki(+GABA); format: protein-complex assay
Method in brief: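 Same [3H]flunitrazepam (0.2 nM, 0 °C, 90 min) binding with GABA-depleted washed bovine cortical membranes. IC50 from log-probit analysis of 6–8 concentrations in triplicate, measured with and without 10 μM GABA; Ki by Cheng–Prusoff (Kd 1.8 nM). Ratio = Ki without GABA / Ki with GABA; Ki means ± SEM of three determinations.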

[3] = target: GABA-A receptor; anion channel; assay: (§2) In vitro inhibition of [3H]flunitrazepam binding to GABA-A benzodiazepine receptor of bovine cerebral cortical membranes at 10 uM; set-up: species or system Bos taurus; method in brief: as §1
Mus musculus [4] = assay: In vivo ip dose to antagonize Diazepam (2.5 mg/kg) anticonvulsant effect in mice treated with 80 mg/kg PTZ (NE=no effect); format: functional, organism-based; set-up: dose 80 mg/kg
Method in brief: (§3)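 Groups of 10 mice received diazepam 2.5 mg/kg ip, then 10 min later graded ip doses of compound or vehicle; PTZ 80 mg/kg given 15 min after compound. Value: dose antagonizing diazepam's anticonvulsant effect in 50% of mice. Highest dose tested 250 mg/kg.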

Mus musculus [5] = assay: Anticonvulsant activity in mice on ip dose before 80 mg/kg of PTZ (NE=no effect); format: functional, organism-based; set-up: dose 80 mg/kg
Method in brief: (§4)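 Groups of 10 mice given graded doses ip (0.1 mL) suspended in 1% carboxymethylcellulose vehicle, or vehicle alone; PTZ given 30 min later at 80 mg/kg (anticonvulsant test) or 40 mg/kg subconvulsant (proconvulsant test). Proconvulsant value: dose inducing convulsions in 50% of mice. Highest dose tested 250 mg/kg.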

Mus musculus [6] = assay: In vivo ip dose to induce convulsions in mice treated with subconvulsant PTZ (40 mg/kg) (NE=no effect); format: functional, organism-based; method in brief: as §4
[7] = target: T1, GABA-A receptor; anion channel (Bos taurus); assay: as §2; method in brief: as §1
[8] = target: T1, GABA-A receptor; anion channel (Bos taurus); assay: In vitro inhibition of [3H]flunitrazepam binding to GABA-A benzodiazepine receptor of bovine cerebral cortical membranes at 1 uM; method in brief: as §1
Mus musculus [9] = assay: In vivo ip dose to antagonize Diazepam (2.5 mg/kg) anticonvulsant effect in mice treated with 80 mg/kg PTZ; format: functional; settings: route intraperitoneal; method in brief: as §3
Mus musculus [10] = assay: In vivo ip dose to induce convulsions in mice treated with subconvulsant PTZ (40 mg/kg); format: functional; method in brief: as §4

Row | Compound | inhibition [1] [%] | Ratio [2] | Ki [3] [nM] | also measured
1 | COc1ccc(CCNC(=O)C(=O)c2c[nH]c3ccc([N+](=O)[O-])cc23)cc1 | 32 |  |  | 
2 | COc1ccc(CCNC(=O)C(=O)c2c[nH]c3ccccc23)cc1 | 97 | 1.3 | 90 | ED50 (Mus musculus [4]): inactive; Activity (Mus musculus [5]): inactive; ED50 (Mus musculus [6]): inactive
3 | COc1cccc(CCNC(=O)C(=O)c2c[nH]c3ccccc23)c1 | 97 | 1.2 | 85 | 
4 | O=C(NCCc1ccc(O)c(O)c1)C(=O)c1c[nH]c2ccc(Br)cc12 |  | 0.7 | 1200 | inhibition [7]: 85%
5 | O=C(NCCc1ccc(O)cc1)C(=O)c1c[nH]c2ccc(Cl)cc12 | 83 | 0.8 | 2200 | 
6 | O=C(NCCc1ccc(Cl)cc1)C(=O)c1c[nH]c2ccc(Cl)cc12 | 4 |  |  | 
7 | O=C(NCCc1c[nH]c2ccccc12)C(=O)c1c[nH]c2ccc([N+](=O)[O-])cc12 | 90 | 0.65 | 350 | 
8 | Cn1cc(C(=O)C(=O)NCCc2ccccc2)c2ccccc21 | 42 |  |  | 
9 | COc1cccc(CCNC(=O)C(=O)c2c[nH]c3ccc([N+](=O)[O-])cc23)c1 | 25 |  |  | 
10 | CCOC(=O)c1ncn2c1CN(C)C(=O)c1cc(F)ccc1-2 [FLUMAZENIL] |  | 1 | 0.38 | 
11 | O=C(NCCc1ccccc1)C(=O)c1c[nH]c2ccccc12 | 94 | 1.3 | 380 | ED50 (Mus musculus [4]): inactive; Activity (Mus musculus [5]): inactive; ED50 (Mus musculus [6]): inactive
12 | O=C(NCCc1ccc(Cl)cc1)C(=O)c1c[nH]c2ccc([N+](=O)[O-])cc12 | 0 |  |  | 
13 | O=C(NCCc1ccccc1)C(=O)c1c[nH]c2ccc([N+](=O)[O-])cc12 |  |  |  | inhibition [8]: 39%
14 | COc1ccc(CCNC(=O)C(=O)c2cn(C)c3ccccc23)cc1OC | 51 |  |  | 
15 | O=C(NCCc1ccccc1)C(=O)c1c[nH]c2ccc(Cl)cc12 | 25 |  |  | 
16 | COc1ccc(CCNC(=O)C(=O)c2c[nH]c3ccc([N+](=O)[O-])cc23)cc1OC |  | 1 |  | 
17 | O=C(NCCc1c[nH]c2ccccc12)C(=O)c1c[nH]c2ccc(Br)cc12 | 62 |  |  | 

Row | Compound | inhibition [1] [%] | Ratio [2] | Ki [3] [nM] | also measured
18 | O=C(NCCc1ccc(O)c(O)c1)C(=O)c1c[nH]c2ccc(Cl)cc12 |  | 0.52 | 1000 | inhibition [7]: 90%
19 | Cn1cc(C(=O)C(=O)NCCc2ccc(Cl)cc2)c2ccccc21 |  |  |  | inhibition [7]: 25%
20 | O=C(NCCc1c[nH]c2ccccc12)C(=O)c1c[nH]c2ccccc12 | 83 | 1 | 1500 | 
21 | CN1C(=O)CN=C(c2ccccc2)c2cc(Cl)ccc21 [DIAZEPAM] |  | 1.7 | 10 | 
22 | O=C(NCCc1ccc(O)cc1)C(=O)c1c[nH]c2ccccc12 | 82 | 0.7 | 2400 | 
23 | Cn1cc(C(=O)C(=O)NCCc2ccc(O)cc2)c2ccccc21 | 58 |  |  | 
24 | COc1ccc(CCNC(=O)C(=O)c2c[nH]c3ccccc23)cc1OC | 96 | 1.3 | 510 | 
25 | O=C(NCCc1ccc(O)c(O)c1)C(=O)c1c[nH]c2ccc([N+](=O)[O-])cc12 |  | 0.64 | 280 | inhibition [7]: 100%; ED50 (Mus musculus [9]): 75 mg/kg; Activity (Mus musculus [5]): inactive; ED50 (Mus musculus [10]): 100 mg/kg
26 | COc1ccc(CCNC(=O)C(=O)c2cn(C)c3ccccc23)cc1 | 67 |  |  | 
27 | O=C(NCCc1ccc(O)cc1)C(=O)c1c[nH]c2ccc([N+](=O)[O-])cc12 | 100 | 0.7 | 350 | ED50 (Mus musculus [9]): 50 mg/kg; Activity (Mus musculus [5]): inactive; ED50 (Mus musculus [10]): 75 mg/kg
28 | COc1ccc(CCNC(=O)C(=O)c2c[nH]c3ccc(Cl)cc23)cc1OC | 94 | 1.3 | 700 | 
29 | O=C(NCCc1c[nH]c2ccccc12)C(=O)c1c[nH]c2ccc(Cl)cc12 | 70 |  |  | 
30 | O=C(NCCc1ccc(Cl)cc1)C(=O)c1c[nH]c2ccccc12 |  | 1.2 | 340 | 
31 | O=C(NCCc1ccc(O)c(O)c1)C(=O)c1c[nH]c2ccccc12 |  | 0.92 | 4200 | inhibition [7]: 68%
32 | Cn1cc(C(=O)C(=O)NCCc2c[nH]c3ccccc23)c2ccccc21 | 39 |  |  | 
33 | O=C(NCCc1ccc(O)cc1)C(=O)c1c[nH]c2ccc(Br)cc12 | 75 | 0.8 | 2300 | 
34 | Cn1cc(C(=O)C(=O)NCCc2ccc(O)c(O)c2)c2ccccc21 |  |  |  | inhibition [7]: 17%

From ChEMBL document CHEMBL1126078, “Benzodiazepine receptor affinity and interaction of some N-(indol-3-ylglyoxylyl)amine derivatives” (J Med Chem, 1992)
